Assay results taken from ChEMBL document CHEMBL4396885, “Thioether-based 2-aminobenzamide derivatives: Novel HDAC inhibitors with potent in vitro and in vivo antitumor activity” (Eur J Med Chem, 2019).

Key:
[1] = Half life in ICR mouse at 4 mg/kg, iv after 0.08 to 24 hrs by LC-MS/MS analysis; type: ADME, organism-based; conditions: in vivo
How it was run: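 Male ICR mice (29.7~37.4 g), single iv dose 4 mg/kg in DMSO:40% SBE-β-CD 20:80 (v/v). Retro-orbital blood at 0.08–24 h into EDTA-K2 tubes; plasma protein-precipitated with acetonitrile containing internal standards, analysed by LC-MS/MS; n=3 per time point; noncompartmental analysis.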

HCT-116 = experiment: Antiproliferative activity against human HCT116 cells assessed as decrease in cell viability after 72 hrs by CCK-8 assay; type: functional, cell-based; conditions: HCT-116, 72 h
How it was run: (§1)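 Cells grown to 70–85% confluence (A375, A549, HCT116 in RPMI1640; HeLa, SMMC7721 in DMEM; 10% FBS, 37 °C, 5% CO2), seeded 4000/well, dosed after 12 h across a concentration range, incubated 72 h, then CCK-8 for 1 h; absorbance at 450 nm. IC50 as mean ± SD of three separate experiments.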

A-375 = experiment: Antiproliferative activity against human A375 cells assessed as growth inhibition at 8 uM after 72 hrs by CCK-8 assay relative to control; type: functional; conditions: A-375, 72 h, read-out: GI
Histone deacetylase = experiment: Inhibition of HDAC in human HeLa cell nuclear extract assessed as decrease in deacetylation of FLUOR DE LYS Green substrate preincubated for 10 mins followed by substrate addition and measured after 30 mins by fluorescence based assay; type: cell-free
A549 = experiment: Induction of apoptosis in human A549 cells assessed as necrotic cells at 1 uM after 48 hrs by Annexin V-FITC/propidium iodide staining based flow cytometry (reference value: 0.135%); type: functional
How it was run: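 A549 seeded 4×10⁶ cells/well, dosed after 12 h with compound at various concentrations, harvested after 48 h. Resuspended in annexin-binding buffer, stained with Annexin V-FITC and propidium iodide for 15 min in the dark, analysed by flow cytometry; means of three separate experiments.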

SMMC-7721 [2] = experiment: Antiproliferative activity against human SMMC7721 cells assessed as decrease in cell viability after 72 hrs by CCK-8 assay; type: functional, cell-based; conditions: SMMC-7721, 72 h; how it was run: as §1
SMMC-7721 [3] = experiment: Antiproliferative activity against human SMMC7721 cells assessed as growth inhibition at 2 uM after 72 hrs by CCK-8 assay relative to control; type: functional; conditions: SMMC-7721, 72 h, read-out: GI
Histone deacetylase 8 = target: T1, Histone deacetylase 8 (Homo sapiens, UniProt Q9BY41); experiment: Inhibition of recombinant human HDAC8 assessed as decrease in deacetylation of FLUOR DE LYS substrate preincubated for 10 mins followed by substrate addition and measured after 30 mins by fluorescence based assay
T1 sequence (Q9BY41 whole entry): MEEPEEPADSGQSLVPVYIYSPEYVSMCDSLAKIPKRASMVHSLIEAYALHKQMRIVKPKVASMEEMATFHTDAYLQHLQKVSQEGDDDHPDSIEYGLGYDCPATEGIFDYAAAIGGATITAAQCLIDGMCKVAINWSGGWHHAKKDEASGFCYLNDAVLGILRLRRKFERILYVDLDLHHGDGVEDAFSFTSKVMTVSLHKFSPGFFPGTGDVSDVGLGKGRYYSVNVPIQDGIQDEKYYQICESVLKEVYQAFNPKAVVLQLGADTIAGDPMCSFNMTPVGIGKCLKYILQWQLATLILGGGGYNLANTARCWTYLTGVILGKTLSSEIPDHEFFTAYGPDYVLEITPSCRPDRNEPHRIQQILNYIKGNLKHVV

SMILES	half-life [1]	IC50 (HCT-116)	inhibition of growth at 8 µM (A-375)	IC50 (Histone deacetylase)	Activity (A549)	IC50 (SMMC-7721 [2])	inhibition of growth at 2 µM (SMMC-7721 [3])	IC50 (Histone deacetylase 8)
COc1ccc(SCc2ccc(C(=O)Nc3ccccc3N)cc2)cc1	2.24 h	1640 nM	81.8%	> 32000 nM	1.5%	2170 nM	33.1%	> 32000 nM
CCc1ccc(SCc2ccc(C(=O)Nc3ccccc3N)cc2)cc1	2.59 h	1740 nM	71.1%	> 32000 nM	8.44%	1750 nM	25.7%	> 32000 nM
